Data set [1] can be described thus: Solubility of the compound. The format is physicochemical.
Data set [2] in a line: Inhibition of HIV1 Nef (56-206)/SH3 domain of GST-Hck expressed in Escherichia coli BL21 DE3 complex formation at […] after 1 hr by high-mass MALDI TOF analysis. The essentials:
(§1)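 Nef core (56–206) and Hck SH3 were expressed in E. coli BL21 DE3 as GST fusions, thrombin-cleaved and gel-filtered. Nef was preincubated 1 h at rt with compound from DMSO stocks (up to 5 mM stock), then SH3-Hck was added for 1 h at rt. Samples were cross-linked 1 h, mixed with sinapinic acid matrix and analysed by high-mass MALDI-TOF in triplicate. IC50 comes from % complex versus log concentration.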

Data set [3] relates to Protein Nef (Human immunodeficiency virus type 1). The data set can be described thus: Decrease in aggregation temperature of HIV1 His-tagged Nef at 10 to 200 uM by thermal protein denaturation assay (reference value: 58.83 +/- 0.25 degC).
Data set [4] in a line: Cytotoxicity against african green monkey COS7 cells assessed as cell viability up to 40 uM after 70 hrs. The format is cell-based, COS-7. To be noted: chlorocebus aethiops, read-out: Activity.
The nature of data set [5]: Inhibition of HIV1 Nef (56-206)/SH3 domain of GST-Hck expressed in Escherichia coli BL21 DE3 complex formation after 1 hr by high-mass MALDI TOF analysis. The essentials: as §1
Data set [6] is described as follows: Induction of HIV1 GST-Nef-mVenus proteolysis after 30 mins preincubation measured after 60 mins by cleavage enzyme-cytometric bead array method in presence of HIV1 protease. Also on record: species or system Human immunodeficiency virus 1. The essentials:
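CE-CBA: a GST-Nef-mVenus reporter is immobilized on anti-GST antibody beads and cleaved by HIV protease. Cleavage is followed as loss of bead fluorescence by flow cytometry. Values are normalized to the DMSO control (0% cleavage) and intrinsic bead fluorescence (100%). Relative EC50 is reported as mean ± SEM of three independent experiments.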

Activity calls are given as the source filed them. The rule behind the calls is not given here.

On to `COC(=O)c1cccc(NC(=O)COc2ccc(-c3ccc(C(C)(C)C)cc3)cc2)c1`, for which the solubility result in data set [1] is listed as “Insoluble”.

On to `CC(C)(C)c1ccc(OCC(=O)Nc2cccc(C(=O)O)c2)cc1`, for which the inhibition result in data set [2] is “Active”. The T in data set [3] amounted to 50.3 °C. For the same molecule, the viability at 70 h in data set [4] turned out to be 86.6%. The IC50 in data set [5] was over 50 µM. Further, in data set [6], the EC50 came to 109 µM.

On to `CC(C)(C)c1ccc(-c2ccc(OCC(=O)Nc3cccc(C(=O)O)c3)cc2)cc1`, for which, in data set [1], the solubility result is recorded as “Insoluble”. The inhibition result in data set [2] is “Active”. The viability at 70 h in data set [4] worked out at 73%. The molecule also had an IC50 in data set [5] of 15.9 µM. For the same molecule, the EC50 in data set [6] came to 34.3 µM.

(Values after ChEMBL document CHEMBL1938262, “A specific protein disorder catalyzer of HIV-1 Nef” (Bioorg Med Chem, 2011).)
